Drawing on ChEMBL document CHEMBL2321715, “Design and synthesis of novel 2-methyl-4,5-substitutedbenzo[f]-3,3a,4,5-tetrahydro-pyrazolo[1,5-d][1,4]oxazepin-8(7H)-one derivatives as telomerase inhibitors” (Bioorg Med Chem Lett, 2013), this text covers IC50, Activity and inhibition for nine molecules.

Assay [1] deals with Telomerase reverse transcriptase (Homo sapiens, UniProt O14746). In words: Inhibition of telomerase activity in human MGC803 cells after 24 hrs by TRAP-PCR-ELISA assay. Background: In an ELISA, binding on a coated surface is turned into a signal by an enzyme label.
Assay [2] in a line: Downregulation of TERT expression in human MGC803 cells after 48 hrs by Western blot analysis. The class given is functional, cell-based. The conditions noted are these: MGC-803. In a few lines: (§1)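 MGC-803 cells exposed 48 h; lysed in RIPA buffer, protein measured by BCA, […] total protein run on SDS–PAGE and blotted to PVDF. Primary antibodies 1 h in TBS/Tween-20 (0.075%) with 3% Marvel: anti-TERT, anti-β-actin, anti-Cyclin D1, anti-phospho-AKT, anti-AKT, each 1:500. HRP secondaries, ECL detection. DMSO vehicle control; LY used as comparator.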
A general note: In western blotting, separated proteins are transferred to a membrane and probed.

The next assay has as its system MGC-803. In words: Inhibition of PI3K-mediated Akt phosphorylation in human MGC803 cells after 48 hrs by Western blot analysis. The assay is classed as cell-based. In short, it runs like this:
as §1

The nature of assay [3]: Downregulation of cyclin D1 expression in human MGC803 cells after 48 hrs by Western blot analysis. The class given is functional, cell-based. As to conditions: MGC-803. In a few lines: as §1

The source made the active and inactive calls. No cut-off for these calls is given here.

Telomerase reverse transcriptase, sequence (O14746 whole entry): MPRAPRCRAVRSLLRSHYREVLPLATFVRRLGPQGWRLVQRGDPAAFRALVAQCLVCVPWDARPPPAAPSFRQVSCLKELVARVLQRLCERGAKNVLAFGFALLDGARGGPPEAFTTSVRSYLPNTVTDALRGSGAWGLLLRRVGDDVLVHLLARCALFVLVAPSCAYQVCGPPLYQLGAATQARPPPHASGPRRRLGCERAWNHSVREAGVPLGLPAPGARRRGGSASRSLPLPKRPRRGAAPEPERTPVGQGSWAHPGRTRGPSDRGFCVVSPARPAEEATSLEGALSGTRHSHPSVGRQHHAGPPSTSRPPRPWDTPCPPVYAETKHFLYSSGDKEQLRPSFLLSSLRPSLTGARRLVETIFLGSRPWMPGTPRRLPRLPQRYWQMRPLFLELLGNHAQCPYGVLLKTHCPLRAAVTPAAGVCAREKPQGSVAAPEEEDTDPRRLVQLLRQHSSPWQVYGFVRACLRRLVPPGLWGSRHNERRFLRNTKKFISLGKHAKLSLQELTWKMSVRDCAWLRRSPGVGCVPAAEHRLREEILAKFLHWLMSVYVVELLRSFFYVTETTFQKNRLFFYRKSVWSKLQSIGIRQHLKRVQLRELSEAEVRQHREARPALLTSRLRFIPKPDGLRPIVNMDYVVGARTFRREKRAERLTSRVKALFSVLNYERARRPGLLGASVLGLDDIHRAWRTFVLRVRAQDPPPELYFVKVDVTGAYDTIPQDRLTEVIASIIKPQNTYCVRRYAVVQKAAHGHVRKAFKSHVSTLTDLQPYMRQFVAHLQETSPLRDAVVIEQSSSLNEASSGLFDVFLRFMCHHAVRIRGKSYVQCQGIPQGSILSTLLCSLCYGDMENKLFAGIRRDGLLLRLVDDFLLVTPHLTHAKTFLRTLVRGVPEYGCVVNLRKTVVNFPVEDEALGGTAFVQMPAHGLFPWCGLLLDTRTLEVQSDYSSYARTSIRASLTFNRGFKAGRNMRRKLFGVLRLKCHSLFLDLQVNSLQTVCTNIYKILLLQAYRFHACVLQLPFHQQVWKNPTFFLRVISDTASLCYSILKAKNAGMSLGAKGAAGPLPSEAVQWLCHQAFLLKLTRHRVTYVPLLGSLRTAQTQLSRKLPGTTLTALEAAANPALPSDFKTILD

The term IC50 denotes the concentration that inhibits the measured activity by half. Read a high IC50 as weaker potency in that assay. `CC1=NN2C(=O)COc3cc([N+](=O)[O-])ccc3C2C1` (centres undefined) came in with a concentration for half-maximal inhibition (IC50) in assay [1] of 6.6 µM.
Regarding `CC1=NN2C(=O)COc3c(Br)cc(Br)cc3C2C1` (centres undefined), the result in assay [2] and in assay [3] was Active. In assay [1], this molecule came in with an IC50 of 0.78 µM. Besides, in the assay with MGC-803, the inhibition result is “Active”.
In turn, `CC[n+]1c(-c2ccccc2)c2cc(N)ccc2c2ccc(N)cc21` [HOMIDIUM BROMIDE] displayed an IC50 in assay [1] of 2.39 µM.
With `CC1=NN2C(=O)COc3ccccc3C2C1` (centres undefined), half-maximal inhibition in assay [1] (IC50) was put at 14.8 µM.
As to `CC1=NN2C(=O)COc3c(F)cccc3C2C1` (centres undefined), the outcome in assay [2] was Active. It took 2.11 µM to reach half-maximal inhibition in assay [1] (IC50).
`CC1=NN2C(=O)COc3cc(C)ccc3C2C1` (centres undefined): the result in assay [2] was Active. Also, the IC50 in assay [1] came out at 21.9 µM.
As to `CC1=NN2C(=O)COc3ccc(C(F)(F)F)cc3C2C1` (centres undefined), the outcome in assay [2] was Active. In assay [1], this molecule came in with an IC50 of 3.14 µM.
Regarding `COc1cccc2c1OCC(=O)N1N=C(C)CC21` (centres undefined), the result in assay [2] was Active. The molecule also showed an IC50 in assay [1] of 10.8 µM.
As for `CC1=NN2C(=O)COc3ccc(Cl)cc3C2C1` (centres undefined), the result in assay [2] and in assay [3] was Active. Besides, the IC50 in assay [1] was 1.71 µM. In addition, in the assay on MGC-803, the inhibition result is “Active”.
